We go through 2 compounds from ChEMBL document CHEMBL1811844, “Design, synthesis, and biological evaluation of triazolo-pyrimidine derivatives as novel inhibitors of hepatitis B virus surface antigen (HBsAg) secretion” (J Med Chem, 2011).

Data set [1] in a line: Cytotoxicity against human HepG2(2.2.15) cells by MTT assay. Type of data set: cell-based.
Data set [2] concerns Rattus norvegicus. Kind of data set: Volume of distribution at steady state in fasted Sprague-Dawley rat at 5 mg/kg, iv by LC/MS/MS analysis. Type of data set: ADME, organism-based. Also noted: dose 5 mg/kg, route intravenous. Conditions: in vivo. The procedure, abridged: (§1)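 Male Sprague-Dawley rats, 3 per treatment, carried jugular cannulae and were fasted 12 h with water. Compound was formulated at 2 mg/mL in 1:1 NMP:Solutol HS15 diluted with saline. Dosing was 5 mg/kg iv or 25 mg/kg oral gavage. Blood was drawn predose and at 5, 15, 30 min, 1, 3 and 6 h. Plasma was quantified by LC-MS/MS against an 8-point standard curve.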

For data set [3], the system named is Rattus norvegicus. Briefly: Total body clearance in fasted Sprague-Dawley rat at 5 mg/kg, iv by LC/MS/MS analysis. Also noted: dose 5 mg/kg, route intravenous. The format is ADME, organism-based. The conditions noted are these: in vivo. The procedure, abridged:
as §1

Data set [4] concerns Rattus norvegicus. Kind of data set: Half life in fasted Sprague-Dawley rat plasma at 5 mg/kg, iv by LC/MS/MS analysis. The format is ADME, organism-based. Also noted: dose 5 mg/kg, route intravenous. Conditions: in vivo. An outline of the steps:
as §1

Data set [5] relates to Rattus norvegicus. Kind of data set: Oral bioavailability in fasted Sprague-Dawley rat at 25 mg/kg after 6 hrs by LC/MS/MS analysis. Type of data set: ADME, organism-based. Conditions: in vivo. The procedure, abridged: as §1
Data set [6] concerns Rattus norvegicus. Kind of data set: Cmax in fasted Sprague-Dawley rat plasma at 25 mg/kg, po after 6 hrs by LC/MS/MS analysis. The format is ADME, organism-based. Also noted: dose 25 mg/kg, route oral. Conditions: in vivo. The procedure, abridged: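 Male rats, 3 per treatment, fitted with jugular vein cannulae two days before dosing and fasted 12 h (water allowed). Compound given by gavage at 25 mg/kg, formulated at 2 mg/mL in 1:1 NMP:Solutol HS15 diluted with saline. Blood taken predose and at 5, 15, 30 min, 1, 3 and 6 h. Plasma quantified by LC/MS against an 8-point standard curve; Cmax calculated by standard methods.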

Compound `Cc1ccc(C2=CC(c3c(F)cccc3Cl)n3ncnc3N2)cc1C` (stereo unspecified) gave a 50% cytotoxic concentration (CC50) in data set [1] of over 50 µM.

`Fc1cccc(F)c1C1C=C(c2ccc(Cl)cc2)Nc2ncnn21` (stereo unspecified) gave a Vdss in the data set with Rattus norvegicus [2] of 2.6 L/kg. Moreover, the CL in the data set with Rattus norvegicus [3] is 17 mL/min/kg. In the data set on Rattus norvegicus [4], this compound returned a t1/2 of 2.4 h. Further, in the data set with Rattus norvegicus [5], the F came out at 42%. The compound also displayed a Cmax in the data set on Rattus norvegicus [6] of 1937 ng/mL.
